This sample holds only a part of the variants without activity.
B1: tRNA (parent)
chain: GUUCCGUUGGCGUAAUGGUAACGCGUCUCCCUCCUAAGGAGAAGACUGCGGGUUCGAGUCCCGUACGGAACG

Variants of: B1
Test: yeast fitness relative to wild type (ratio to wild type); higher = fitter; tRNA-Arg(CCU), competitive growth, 37 C, YPD
Summary of the method: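 A pool of Saccharomyces cerevisiae strains, each with a tRNA-Arg(CCU) gene variant at the native genomic locus, was competed in YPD at 37°C for 24 hours across six parallel replicates. The variants had been chemically synthesised at a 3% per-site mutation rate over 69 sites, and gene amplicons before and after competition were read by 100-nucleotide paired-end sequencing. Darwinian fitness relative to wild type rested on changes in genotype frequencies. Genotypes required ≥ 100 starting reads, and estimates < 0.5 were set to 0.5.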

| Variant | yeast fitness |
| --- | --- |
| G10A C29G C34G | ≤ 0.5 |
| G23U C33G G58C | ≤ 0.5 |
| C24G C29G G39C | 0.513 |
| G10C C27G C61G | ≤ 0.5 |
| U2G U7G U16C C34U | ≤ 0.5 |
| G52A A57C | 0.789 |
| C4G C30A C62U | 0.526 |
| U2A C11U G48C | ≤ 0.5 |
| A37U G44C | 0.784 |
| A14G C22G C29G G41C | ≤ 0.5 |
| U16C U19C A21C G23C C49G G52A | ≤ 0.5 |
| U3C U13A A14C A42G | ≤ 0.5 |
| C24A A40G | 0.551 |
| G25C U53C G58A | 0.605 |
| C22G C29A G58A C61G A70U | ≤ 0.5 |
| C11G C61G A69U | ≤ 0.5 |
| C5A G6A U7A A43U G44A C46A G63A G68C A69G | 0.532 |
| U3G A42C G67C | ≤ 0.5 |
| G18A C61U | 0.696 |
| G23A G38A G39C G50A G56C | ≤ 0.5 |
| G17C C49A | 0.571 |
| G6C A20U C22U C24U | ≤ 0.5 |
| C34A A42U | 0.618 |
| U19C C22U C61A A70G | ≤ 0.5 |

| Variant | yeast fitness |
| --- | --- |
| C5A U47C G51A A65C | ≤ 0.5 |
| G10C C49G A65G | 0.55 |
| C5G U13C | 0.875 |
| C4A G18C C29A C31A A57G | ≤ 0.5 |
| U3A C11G G17C C24G C46A A65U | ≤ 0.5 |
| G10C C29A C31U G68C | ≤ 0.5 |
| G25C U32G G44A C46G | ≤ 0.5 |
| C5U G10A A21G | 0.59 |
| G9C C22A C34A C55G A65G | 0.526 |
| U2A A36U | 0.596 |
| U7C U8G | 0.697 |
| G58C A70C | 0.923 |
| G23U A40G G63A | ≤ 0.5 |
| U32C C46G G56C | ≤ 0.5 |
| G10C A45U U53G | ≤ 0.5 |
| C5G C29U A43C U54G C60G C62U | ≤ 0.5 |
| A14U G23A C29G C46A C55G G67A | ≤ 0.5 |
| G6C C33G A36U G38C A65G | ≤ 0.5 |
| A14U C24G U26C U28C A45U C49A | ≤ 0.5 |
| C11U C24G G63C G67A | 0.568 |
| C27A U64C | 0.943 |
| G12C C61U C66G | ≤ 0.5 |
| C22U C66A | 0.716 |
| U8C G44A U53C A70U | ≤ 0.5 |

| Variant | yeast fitness |
| --- | --- |
| U35C A40U | 0.856 |
| C5G U35A C60A | ≤ 0.5 |
| U3C G39C G63A | 0.533 |
| G58A | 0.981 |
| C27U U47A C61A A65G | ≤ 0.5 |
| C4G U8A G18C U32A U47C U54C | ≤ 0.5 |
| U28G C31G U59A C61G | ≤ 0.5 |
| U2G G10C A69C | ≤ 0.5 |
| G9A G25C U26A C30U | ≤ 0.5 |
| C11U G58A | 1.01 |
| A14G C24U G63C | ≤ 0.5 |
| U2G C29G G50C A57U | ≤ 0.5 |
| A15U U19C C31U A40C | ≤ 0.5 |
| A15U A57C A65U A69C | ≤ 0.5 |
| U3A A20C U32A C62U G63A | 0.572 |
| G10A C30A C62A | ≤ 0.5 |
| U2A C27A C60U A69G | 0.514 |
| U28C C46A C62A U64A | ≤ 0.5 |
| G25C G41A | 0.789 |
| C30G C61A | ≤ 0.5 |
| C29G A36G A43U C66A | ≤ 0.5 |
| A20U G39A G51A U54G A65C A70C | 0.554 |
| U13C A45C G50U A57G | ≤ 0.5 |
| C27G G44C A45G U64G | ≤ 0.5 |

| Variant | yeast fitness |
| --- | --- |
| G17A C24A C46A | 0.727 |
| C11A U19G A36G U53C U54C A69C | ≤ 0.5 |
| U8C C22U C31U | 0.54 |
| G10A A15C A45C C49G G67U A69C | ≤ 0.5 |
| C11G C31A G39A G48A C61U A65C | 0.56 |
| C5G C61A | 0.651 |
| G23A C46G | 0.683 |
| U13A A14U C22G A37G | 0.631 |
| C11G A21C U26A C34U | ≤ 0.5 |
| C4U U8A U13C A57U C60G G68C | ≤ 0.5 |
| U19C C30U G56A A69C | ≤ 0.5 |
| A20C A65U | 0.722 |
| G10C C22U C60U C61A G63C A65U | ≤ 0.5 |
| G25A A45C | 0.957 |
| C22U G38C | 0.747 |
| C27A U54A A65U C66U | ≤ 0.5 |
| G6C U16A | 0.631 |
| U8C A42U G63A A70G | ≤ 0.5 |
| U26G U28A U53A | ≤ 0.5 |
| A37U C49A C62U | 0.579 |
| C30A C61G | 0.651 |
| A21G U53C A57C A69U | 0.597 |
| U3G U26A C29A C34A G38A A65U | ≤ 0.5 |
| G6A U8A A42U | ≤ 0.5 |

| Variant | yeast fitness |
| --- | --- |
| C24U U59A C66U | 0.565 |
| C4G A15U A21G G56A | 0.626 |
| A15C C34U A57C | 0.603 |
| G10C U13C U32G | ≤ 0.5 |
| U8A A14G C24G G56A | ≤ 0.5 |
| C24G C55U G68C | ≤ 0.5 |
| C5A C29G A36U A43G | ≤ 0.5 |
| U7C C49A G67A | ≤ 0.5 |
| C5U A14G C33G A40G C60G | ≤ 0.5 |
| G6A A40C | 0.967 |
| U2G C22U A57U | ≤ 0.5 |
| U2C G63C C66U | ≤ 0.5 |
| U32G C34U G52A | 0.589 |
| A21U C49A G50C A57C C66G | 0.561 |
| C5G A15U A40U G67C | ≤ 0.5 |
| U16C U26C A36C U64A A70C | ≤ 0.5 |
| A37U U53G A65U | ≤ 0.5 |
| U3A A21C C24G | 0.507 |
| A45G G50C | 0.637 |
| C27G C33G | 0.524 |
| U13A U16A C61U G63C | ≤ 0.5 |
| G12C A15C A20U G41A | ≤ 0.5 |
| C11G A20C C24U A36C U47A G56C C60G | ≤ 0.5 |
| G9A G44C G58A | 0.766 |

| Variant | yeast fitness |
| --- | --- |
| C4A C31G G51C | 0.524 |
| A20U G38A C55U A65G | ≤ 0.5 |
| A43G G58A | 0.969 |
| U13G C22U A70C | 0.748 |
| A40U C55A A57U | ≤ 0.5 |
| C11A G67A | 0.555 |
| C5G U16A A43G | 0.573 |
| C22A G23C G67U | ≤ 0.5 |
| A21C A37U G58A | ≤ 0.5 |
| A21U G25C | 1.08 |
| A15G G17A C29G C31U C46A | ≤ 0.5 |
| C5U C22U | 0.792 |
| A20G C34G C62U | ≤ 0.5 |
| U2C C24U C31U C46A U59A C61A | ≤ 0.5 |
| C29G G58A | 0.68 |
| C29A A42G A70U | 0.582 |
| U3A C5U G18C U54A G56A A70G | ≤ 0.5 |
| A14G G48C U64C | 0.715 |
| A45U G63C A65G | 0.647 |
| A40U A57G | 0.881 |
| G17C C27A C61G | ≤ 0.5 |
| G18C C29G A45G C66U A69C | ≤ 0.5 |
| C4G G10A G41C C62G | 0.572 |
| C4U U7A A36U A45U A57G A70G | ≤ 0.5 |

| Variant | yeast fitness |
| --- | --- |
| U3G U13G A14C G39C G41A C60G C61U C62G A65U | 0.543 |
| C24U A36U | 0.592 |
| U32G C55G | ≤ 0.5 |
| C4G C5U G23A C55A C61A | ≤ 0.5 |
| U2A C24A A36G A45G | ≤ 0.5 |
| A20U U35C C49U C55U U64C | 0.588 |
| U8A U32C G44C C62U | ≤ 0.5 |
| U2G U32G A42U | ≤ 0.5 |
| A20C G39C A70U | 0.521 |
| C4G G9A G10C C29A U53C C62U | ≤ 0.5 |
| A43G A45U G67U | 0.682 |
| U7C G25C | 0.822 |
| C24G U26A | 0.609 |
| G6A A20G A36G C49G C61A | ≤ 0.5 |
| U2A C30U U32A C62G | ≤ 0.5 |
| G10A C11U C29A C34A G44A A69C | ≤ 0.5 |
| U16G A20C C60U | ≤ 0.5 |
| A14G A15C U26C G51C | 0.512 |
| A42U A45U A69C | 0.656 |
| G25C C33A A43U A57U A69U | ≤ 0.5 |
| U2C A21G C33G U35C U59A A69U | ≤ 0.5 |
| C29G A40U A43G C46G U64A | ≤ 0.5 |
| C4G C11G G52A C55U C61A | ≤ 0.5 |

From the RNAGym collection of RNA variant scans (doi:10.1126/science.aae0568)
